Compound activity from PubChem BioAssay.
Rows were chosen to be rich in hits. Some 2.6% of all compounds tested hit in one or more screens of this group.
CFTR F508del cor = F508del CFTR correction, initial screen, CFBE line, single point; CFBE cells, YFP halide quenching; stimulated with forskolin plus potentiator P3; % fluorescence drop versus neutral controls; activity (quench increase), % at 7.58 µM; 350,000 compounds, 0.36% hits; AID 720511, 2013;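 active = mean added fluorescence quench of at least 8% versus neutral control, with both replicates also reaching 8%; inconclusive = only one of the mean or replicate conditions met; inactive = mean below 8% and not both replicates reaching 8%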;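 also: cells transiently co-express mutant CFTR-F508del with the halide-sensitive YFP; corrector assay measuring rescue of mutant channel to the surface after 24 h compound exposure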
DENV2 CPE = inhibitors of DENV2 cytopathic effect, primary screen, cell-based, plate reader, single concentration. DENV2-infected cells, cytopathic effect rescue. CPE inhibition, % at 9.99 µM. 350,000 compounds, 1.7% hits; in the data active = CPE inhibition above about 20%, passing the limit was not always enough; inconclusive = no clear call, values can overlap the other calls; tested in BHK-21 cells;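 also: 0% = median of neutral control wells and 100% = median of positive control wells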
ERAP1 HTS inh = human ERAP1 aminopeptidase inhibitors, primary screen, biochemical, single point, plate reader | Endoplasmic reticulum aminopeptidase 1 (Homo sapiens), Q9NZ08 | recombinant ERAP1, Leu-AMC fluorescence, 60 min | inhibition, % at 10.7 µM | 340,000 compounds, 0.15% hits;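 active = mean replicate inhibition of at least 30%, or all replicates individually reaching that 30% level; inactive = mean below 30% and not every replicate reaching it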;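 also: 0% = neutral control wells and 100% = L-leucinethiol positive control wells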
miR-122 sensor = miR-122 Renilla sensor signal increase in Huh7, primary screen, miR-122 inhibitor project, cell-based, single point, plate reader; Huh7 miR-122 Renilla luciferase sensor, 48 h; neutral wells = 0, positive control = 100; activation (reporter increase), % at 12.5 µM; 340,000 compounds, 0.3% hits;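 active = mean replicate activation score at least 90 and every replicate individually at or above 90; inconclusive = only one of the two criteria met; inactive = neither criterion met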;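 also: higher luciferase means less miR-122 activity so hits act as miR-122 inhibitors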
E-selectin induc = E-selectin induction in HUVECs, primary screen, imaging, HUVEC, immunofluorescence imaging, single point. P16581. normalized: neutral wells 0, TNF-alpha wells 100. activation, % at 7.58 µM. 260,000 compounds, 0.37% hits. AID 686992, 2013;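 active = mean E-selectin-positive cell signal at least 10% of the positive control, reached in at least 60% of replicates, without over 20% cell loss; inconclusive = no rule given, readout overlaps actives, possibly toxicity-flagged; inactive = the rest, including those meeting only one limit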
Target sequence (P16581 whole entry, looked up): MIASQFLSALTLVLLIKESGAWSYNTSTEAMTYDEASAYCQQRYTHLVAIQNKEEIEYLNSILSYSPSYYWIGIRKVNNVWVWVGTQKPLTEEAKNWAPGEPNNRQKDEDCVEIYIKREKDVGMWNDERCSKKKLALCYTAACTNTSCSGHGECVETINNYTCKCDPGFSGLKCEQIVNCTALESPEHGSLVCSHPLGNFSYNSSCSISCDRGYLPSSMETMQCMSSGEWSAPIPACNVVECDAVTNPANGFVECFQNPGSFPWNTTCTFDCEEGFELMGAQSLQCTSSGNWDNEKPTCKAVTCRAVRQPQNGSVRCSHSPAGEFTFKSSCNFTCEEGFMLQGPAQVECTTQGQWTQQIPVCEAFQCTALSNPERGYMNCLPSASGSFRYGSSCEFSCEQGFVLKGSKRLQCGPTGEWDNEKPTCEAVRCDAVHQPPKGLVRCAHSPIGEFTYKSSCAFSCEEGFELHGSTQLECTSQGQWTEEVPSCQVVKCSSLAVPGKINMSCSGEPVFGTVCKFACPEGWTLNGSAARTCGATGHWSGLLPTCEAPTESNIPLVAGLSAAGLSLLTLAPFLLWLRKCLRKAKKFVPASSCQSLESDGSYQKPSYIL
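Read-out: % PE-positive cells | Test system: HUVEC | Doses: One compound dose added by pin transfer | Buffer or medium: EGM-2 over gelatin coat | Signal: Immunofluorescence imaging | Benchmarks: TNF-alpha, DMSO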
GSIS activator = GLuc luminescence reporter in INS-1E cells, primary screen for activators of glucose-dependent secretion of insulin; AID 743287, 2014; activation, % at 16.6 µM; INS-1E GLuc reporter insulin secretion, 2-3 h; 370,000 compounds, 0.61% hits;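 active = lowest replicate activation of at least 40%, so every replicate reaches that level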;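 also: 0% = median of neutral control wells and 100% = median of IBMX positive control wells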
An asterisk follows results filed as active; ? = inconclusive; . = no result given; [ ] = another dose, or the depositor's remark.

SMILES	CFTR F508del cor	DENV2 CPE	ERAP1 HTS inh	miR-122 sensor	E-selectin induc	GSIS activator
COc1ccccc1S(=O)(=O)N1CC[C@H]2[C@H](CO)Nc3ccc(-c4ccccc4F)cc3[C@H]21	2	21*	-2	6[16.7 µM]	1	12
C[C@@H]1CN([C@H](C)CO)C(=O)c2cc(NS(=O)(=O)c3ccc(Cl)cc3)ccc2O[C@H]1CN(C)S(=O)(=O)c1ccccc1	0	19	.	70[16.7 µM]	0	-7
COc1ccc(NC(=O)N(C)C[C@@H]2Oc3ccc(NC(=O)C4CC4)cc3CC(=O)N([C@@H](C)CO)C[C@@H]2C)cc1	1	5	2	-9[16.7 µM]	0	8
COC(=O)c1sccc1NC(=S)Nc1ccc(F)cc1	.	.	.	147*	.	-4
CNC[C@H]1Oc2cc(C#Cc3ccc(OC)cc3)ccc2S(=O)(=O)N([C@H](C)CO)C[C@@H]1C	-1	-7	2	5[16.7 µM]	-2	-10
COC(=O)c1cc2ccsc2n1Cc1ccccc1F	1	113*	0	1	.	.
C[C@H]1CN([C@@H](C)CO)C(=O)CCCn2cc(nn2)CO[C@@H]1CN(C)Cc1cccc(C(=O)O)c1	-4	24*	-6	12[16.7 µM]	0	29
C[C@H](CO)N1C[C@H](C)[C@H](CN(C)C(=O)Nc2ccc3c(c2)OCO3)Oc2ncc(-c3cncnc3)cc2C1=O	-1	2	0	-6[16.7 µM]	0	9
C[C@H]1CN([C@@H](C)CO)C(=O)c2cc(NC(=O)CCCN(C)C)ccc2O[C@@H]1CN(C)Cc1ccncc1	-1	-5	5	-1[16.7 µM]	0	12
C1CCN(CCCNC2C3CC4CC(C3)CC2C4)C1 (stereo unspecified)	.	2	0	2	-3	40*
CC(C)(C)c1nc2ccccc2c2nnc(SCC(=O)Nc3nccs3)n12	.	.	.	.	.	77*
N#Cc1c(Nc2ccccc2)[n+]([O-])c2ccc(Cl)cc2[n+]1[O-]	1	21*	-2	.	0	-13
COc1ccc(-c2oc(=O)c3cc(OC)c(OC)cc3c2/C=C/c2cccc([N+](=O)[O-])c2)cc1	0	34*	3	1	.	0
COc1ccc(CC(=O)OCC(=O)c2c(N)n(C)c(=O)n(C)c2=O)cc1OC	4	17	10	-7	.	18
O=C(C1=CC=CN2CCS(=O)(=O)N=C12)N1CCN(c2cccc(Cl)c2)CC1	2	1	-3	0	.	20
CC(CN(C)Cc1ccccc1)OC(=O)c1ccccc1F (stereo unspecified)	.	.	.	3	.	49*
COc1ccc(S(=O)(=O)Nc2ccc3c(c2)CC(=O)N([C@H](C)CO)C[C@@H](C)[C@@H](CN(C)Cc2ccc(C(F)(F)F)cc2)O3)cc1	7	23*	-1	-14[16.7 µM]	0	-29
CCOC(=O)C1=C(COC(=O)Cc2ccccc2[N+](=O)[O-])NC(=O)NC1C (stereo unspecified)	-1	38*	-2	-2	0	11
O=C(c1ccccc1)c1ccc2ccccc2c1	-4	-2	0	.	0	19
O=S(=O)(Nc1ccc(C(O)(C(F)(F)F)C(F)(F)F)cc1)c1cccc2ccccc12	-2	2	0	102*	.	63
O=C(NCC[C@H]1CC[C@H](NC(=O)c2cccnc2)[C@H](CO)O1)Nc1ccc(Cl)cc1	-1	2	0	.	0	-18
Cc1ccc(S(=O)(=O)Nc2ccc3c(c2)C(=O)N([C@H](C)CO)C[C@H](C)[C@H](CN(C)Cc2ccc(-c4ccccc4)cc2)O3)cc1	1	-1	-5	-5[16.7 µM]	-13	-36
CCCc1cc(=O)oc2cc(OCC(=O)NC3CCN(Cc4ccccc4)CC3)ccc12	0	-6	0	2	.	44*
C[C@H]1CN([C@@H](C)CO)S(=O)(=O)c2ccc(/C=C/c3ccccc3)cc2O[C@H]1CN(C)C(=O)c1ccncc1	2	-8	-3	5[16.7 µM]	0	-39
COc1cc2ccc(=O)oc2cc1O	-2	-11	74*	-2	.	16
SMILES	CFTR F508del cor	DENV2 CPE	ERAP1 HTS inh	miR-122 sensor	E-selectin induc	GSIS activator
C[C@@H]1CN([C@H](C)CO)C(=O)c2cc(-c3ccccc3F)cnc2O[C@H]1CN(C)Cc1ccc(F)cc1	1	29*	-2	18[16.7 µM]	0	-4
COc1cc2cc(CCCOC(=O)CCCC(=O)O)oc(=O)c2cc1OC	-2	38*	-1	-3	0	-5
COc1ccc(N2CCN(C(CNC(=O)C(=O)NCCC3=CCCCC3)c3ccco3)CC2)cc1 (stereo unspecified)	.	.	.	2	.	-12
CCN1CCN(C(=O)C2CC(=O)N(c3ccc(Cl)cc3)C2)CC1 (stereo unspecified)	-1	61*	-4	.	0	8
COc1cc(C2C3=C(COC3=O)Oc3cc4c(cc32)OCO4)ccc1O (stereo unspecified)	1	-5	4	5	4	-1
Cc1noc(C)c1NC(=O)Nc1ccc2c(c1)C(=O)N([C@H](C)CO)C[C@H](C)[C@@H](CN(C)C(=O)Nc1cccc3ccccc13)OCCCC[C@H](C)O2	0	0	.	4[16.7 µM]	0	-13
COc1ccc(NC(=O)N(C)C[C@@H]2Oc3ccc(NS(C)(=O)=O)cc3CC(=O)N([C@H](C)CO)C[C@@H]2C)cc1	-1	34*	0	12[16.7 µM]	0	-7
COc1ccc2c3c(n(C)c2c1)[C@H](CO)N(C(=O)CN1CCOCC1)CC31CCN(C(=O)Nc2cccc(F)c2)CC1	1	33*	-2	.	0	-13
CC(=O)Nc1nc(CC(C)C)cc(-c2ccco2)c1C#N	.	.	.	5	.	48*
O=C(C[C@@H]1CC[C@@H]2[C@H](COC[C@H](O)CN2C(=O)Nc2ccc(Cl)c(Cl)c2)O1)NCc1ccc(Cl)c(Cl)c1	0	44*	-1	-8[16.7 µM]	0	-21
C[C@@H]1CN([C@H](C)CO)C(=O)c2cc(C3=CCCC3)cnc2O[C@@H]1CN(C)C(=O)Nc1ccccc1	1	34*	3	15[16.7 µM]	59*	11
COc1ccc(-c2cnc3c(c2)C(=O)N([C@@H](C)CO)C[C@@H](C)[C@H](CN(C)S(=O)(=O)c2ccc(OC)cc2)O3)cc1	0	.	.	0[16.7 µM]	1	-16
Cc1ccc(-c2cc(-c3ccc(F)cc3)nc(N)c2C#N)o1	.	.	.	5	.	.
Cc1cc(C)c(C(=O)NC2CCCc3c2cnn3-c2ccc(C)c(C)c2)c(=O)[nH]1 (stereo unspecified)	2	106*	0	11	0	-8
Fc1ccc(CN2C3CN(CC(F)(F)F)CC2C3c2ccc(Br)cc2)cc1 (stereo unspecified)	.	.	.	.	.	-44
